# Experimental data published in ChEMBL document CHEMBL5579857, “Fragment-Based Discovery of Novel MUS81 Inhibitors” (ACS Med Chem Lett, 2024).
# Columns and labels:
# [1] = Binding affinity to human Avi-tagged MUS81 (246 to 551 residues)/2x8His-tagged EME1 (246 to 570 residues) extracted from Escherichia coli BL21 Gold (DE3) by SPR analysis
# In short: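 Fragments flagged as hits in a DSF screen were taken into SPR against MUS81-EME1 to confirm binding and obtain Kd. Kd is reported as the geometric mean with geometric standard deviation of at least three determinations.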
# [2] = Inhibition of human Avi-tagged MUS81 (246 to 551 residues)/2x8His-tagged EME1 (246 to 570 residues) extracted from Escherichia coli BL21 Gold (DE3) using branched DNA as substrate preincubated for 15 mins followed by substrate addition and measured after 90 mins by FRET assay
# In short: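 IC50 is reported as the geometric mean ± SEM of at least three independent determinations.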
# [3] = Lipophilicity, logD of the compound in octanol/water at pH 7.4 by shake flask method; assay type: physicochemical
# [4] = Kinetic aqueous solubility of the compound at pH 7.4; assay type: physicochemical; details: buffer
# [5] = Metabolic stability in human liver microsomes assessed as intrinsic clearance; assay type: ADME, Microsome
# [6] = Metabolic stability in rat hepatocytes assessed as intrinsic clearance measured per million cells; assay type: ADME, cell-based, Hepatocyte; details: read-out: CLH
# [7] = Efflux ratio of apparent permeability in human Caco-2 cells; assay type: ADME, cell-based
# [8] = target: Voltage-gated inwardly rectifying potassium channel KCNH2 (Homo sapiens, UniProt Q12809); test: Inhibition of hERG; assay type: toxicity
# Voltage-gated inwardly rectifying potassium channel KCNH2, sequence (Q12809 whole entry): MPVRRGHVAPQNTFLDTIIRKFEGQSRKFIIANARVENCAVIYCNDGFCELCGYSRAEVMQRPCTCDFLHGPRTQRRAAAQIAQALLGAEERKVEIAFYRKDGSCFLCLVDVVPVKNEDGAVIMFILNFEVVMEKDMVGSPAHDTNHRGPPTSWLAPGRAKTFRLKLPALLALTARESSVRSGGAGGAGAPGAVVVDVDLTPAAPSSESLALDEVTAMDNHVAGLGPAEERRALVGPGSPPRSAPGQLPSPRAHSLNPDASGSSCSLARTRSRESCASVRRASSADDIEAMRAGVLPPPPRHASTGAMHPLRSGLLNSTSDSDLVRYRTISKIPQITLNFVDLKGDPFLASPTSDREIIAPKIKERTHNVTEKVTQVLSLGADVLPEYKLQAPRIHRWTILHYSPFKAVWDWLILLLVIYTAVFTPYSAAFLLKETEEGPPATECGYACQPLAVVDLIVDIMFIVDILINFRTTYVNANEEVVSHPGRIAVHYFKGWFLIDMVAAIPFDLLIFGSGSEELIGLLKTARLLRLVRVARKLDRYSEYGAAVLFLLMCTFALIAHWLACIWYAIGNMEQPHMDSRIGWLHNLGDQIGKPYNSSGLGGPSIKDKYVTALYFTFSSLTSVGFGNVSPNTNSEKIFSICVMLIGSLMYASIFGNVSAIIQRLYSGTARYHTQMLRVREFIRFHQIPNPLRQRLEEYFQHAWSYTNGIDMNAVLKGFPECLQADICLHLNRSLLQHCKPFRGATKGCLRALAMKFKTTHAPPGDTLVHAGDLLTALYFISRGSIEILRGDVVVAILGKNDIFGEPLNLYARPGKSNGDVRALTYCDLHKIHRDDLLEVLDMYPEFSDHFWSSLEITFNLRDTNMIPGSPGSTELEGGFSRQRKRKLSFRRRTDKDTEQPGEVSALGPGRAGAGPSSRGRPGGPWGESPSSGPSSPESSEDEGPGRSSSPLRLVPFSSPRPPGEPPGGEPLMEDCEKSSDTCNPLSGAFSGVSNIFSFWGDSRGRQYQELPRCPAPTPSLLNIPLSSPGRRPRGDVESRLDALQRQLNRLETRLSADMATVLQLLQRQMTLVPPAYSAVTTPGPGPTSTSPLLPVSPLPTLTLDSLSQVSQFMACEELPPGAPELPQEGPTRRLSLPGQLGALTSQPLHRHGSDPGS
# [9] = target: T1, Prostaglandin G/H synthase 2 (Homo sapiens, UniProt P35354); test: Inhibition of COX2 (unknown origin); assay type: toxicity
# T1 sequence (P35354 whole entry): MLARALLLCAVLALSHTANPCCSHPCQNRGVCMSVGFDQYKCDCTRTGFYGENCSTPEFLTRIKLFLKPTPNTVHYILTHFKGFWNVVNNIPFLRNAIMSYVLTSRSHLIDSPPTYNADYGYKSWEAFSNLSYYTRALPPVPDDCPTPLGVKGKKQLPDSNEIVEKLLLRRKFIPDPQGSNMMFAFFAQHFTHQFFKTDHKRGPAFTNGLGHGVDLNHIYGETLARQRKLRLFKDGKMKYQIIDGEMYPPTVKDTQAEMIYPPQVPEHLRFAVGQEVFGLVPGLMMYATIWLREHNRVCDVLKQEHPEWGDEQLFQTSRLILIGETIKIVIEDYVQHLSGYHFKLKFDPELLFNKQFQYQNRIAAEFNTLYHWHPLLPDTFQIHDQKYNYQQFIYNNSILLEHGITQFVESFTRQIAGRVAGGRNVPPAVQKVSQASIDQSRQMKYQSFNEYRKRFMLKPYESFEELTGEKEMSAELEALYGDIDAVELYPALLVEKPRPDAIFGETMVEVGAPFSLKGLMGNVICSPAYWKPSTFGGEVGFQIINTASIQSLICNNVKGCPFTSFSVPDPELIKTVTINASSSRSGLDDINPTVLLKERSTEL
# PDE = test: Inhibition of PDE (unknown origin); assay type: toxicity, Homo sapiens
# Insulin receptor = Insulin receptor (Homo sapiens, UniProt P06213); test: Inhibition of INSR (unknown origin); assay type: toxicity
# Insulin receptor, sequence (P06213 28-758 limits assumed): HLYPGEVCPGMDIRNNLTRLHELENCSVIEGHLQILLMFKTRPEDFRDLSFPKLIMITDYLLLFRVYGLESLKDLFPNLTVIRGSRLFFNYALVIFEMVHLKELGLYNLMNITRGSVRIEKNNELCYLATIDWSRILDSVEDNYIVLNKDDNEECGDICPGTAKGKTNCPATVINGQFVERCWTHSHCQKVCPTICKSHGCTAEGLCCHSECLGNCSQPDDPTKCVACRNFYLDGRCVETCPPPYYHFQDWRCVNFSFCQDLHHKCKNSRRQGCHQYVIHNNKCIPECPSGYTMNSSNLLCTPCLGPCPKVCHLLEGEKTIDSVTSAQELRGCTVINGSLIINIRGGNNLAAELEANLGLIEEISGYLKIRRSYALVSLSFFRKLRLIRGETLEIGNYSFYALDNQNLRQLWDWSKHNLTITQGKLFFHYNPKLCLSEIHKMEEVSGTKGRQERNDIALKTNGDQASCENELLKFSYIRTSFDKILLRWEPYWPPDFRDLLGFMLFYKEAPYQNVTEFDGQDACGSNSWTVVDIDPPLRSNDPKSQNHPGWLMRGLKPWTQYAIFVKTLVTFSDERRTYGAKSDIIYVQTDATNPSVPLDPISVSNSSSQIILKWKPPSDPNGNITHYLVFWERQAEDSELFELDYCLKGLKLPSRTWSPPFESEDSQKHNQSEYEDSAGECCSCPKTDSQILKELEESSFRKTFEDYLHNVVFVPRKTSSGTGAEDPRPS
# Insulin receptor, sequence (P06213 763-1382 limits assumed): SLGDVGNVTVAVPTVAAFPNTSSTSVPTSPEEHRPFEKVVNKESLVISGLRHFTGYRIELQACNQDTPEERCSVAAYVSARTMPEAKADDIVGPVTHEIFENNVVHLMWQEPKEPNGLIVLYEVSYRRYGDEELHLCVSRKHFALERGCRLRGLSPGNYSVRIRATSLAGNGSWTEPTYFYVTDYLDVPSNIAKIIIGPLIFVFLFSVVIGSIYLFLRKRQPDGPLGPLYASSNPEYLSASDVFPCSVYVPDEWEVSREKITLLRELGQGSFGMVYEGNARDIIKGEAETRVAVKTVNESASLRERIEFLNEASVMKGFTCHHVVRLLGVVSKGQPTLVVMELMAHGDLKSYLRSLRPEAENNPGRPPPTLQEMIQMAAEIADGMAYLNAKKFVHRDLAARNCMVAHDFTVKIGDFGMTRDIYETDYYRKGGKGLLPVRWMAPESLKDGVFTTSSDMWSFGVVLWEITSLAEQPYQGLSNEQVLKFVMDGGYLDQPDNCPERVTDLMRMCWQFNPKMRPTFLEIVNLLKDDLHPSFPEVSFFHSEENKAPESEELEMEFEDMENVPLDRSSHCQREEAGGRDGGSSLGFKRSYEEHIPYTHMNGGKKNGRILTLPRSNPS
# [10] = target: GABA-A receptor; anion channel; test: Inhibition of GABA (unknown origin); assay type: toxicity, Homo sapiens
# [11] = target: Glutamate [NMDA] receptor; test: Inhibition of NMDA (unknown origin); assay type: toxicity, Homo sapiens
# [12] = target: CaV-L (Voltage-gated L-type calcium channel) (Homo sapiens, UniProt O60840+Q01668+Q13698+Q13936); test: Inhibition of CaV-L (unknown origin); assay type: toxicity
Compound,IC50 [2] [nM],Kd [1] [nM],also measured
O=C(O)c1nc(-c2ccccc2-c2ccccc2)[nH]c(=O)c1O,4500,4300,–
O=C(O)c1nc(-c2cccc(Cl)c2)nc(O)c1O,5600,4800,–
CNC(=O)c1nc(-c2ccccc2)[nH]c(=O)c1O,> 100000,74000,–
Cc1nc(C(=O)O)c(O)c(=O)[nH]1,> 100000,44000,–
O=C(O)c1nc(-c2ccccc2)nc(O)c1O,3900,2300,–
CN(C)C(=O)c1nc(-c2ccccc2)[nH]c(=O)c1O,> 100000,> 100000,–
NC(=O)c1nc(-c2ccccc2)[nH]c(=O)c1O,> 100000,> 100000,–
COC(=O)c1nc(-c2ccccc2)[nH]c(=O)c1O,> 100000,56000,–
O=C(O)c1nc(-c2ccccc2Cl)[nH]c(=O)c1O,3800,4000,–
O=C(O)c1cc(-c2ccc(-c3ccccc3)cc2)[nH]c(=O)c1O,4100,1400,–

# These reach a lower IC50 [2]. Values come first.
IC50 [2] [nM],Compound,Kd [1] [nM],also measured
2800,O=C(O)c1nc(C2CCCCC2)nc(O)c1O,2200,–
2800,N#CCc1ccc(-c2ccccc2-c2nc(C(=O)O)c(O)c(=O)[nH]2)cc1,540,–
2400,O=C(O)c1nc(-c2ccc(-c3ccccc3)cc2)[nH]c(=O)c1O,720,–
2100,O=C(O)c1nc(-c2ccc(Cl)cc2)nc(O)c1O,1100,–
2000,O=C(O)c1nc(-c2cccc(-c3ccccc3)c2)[nH]c(=O)c1O,1800,–
2000,O=C(O)c1nc(-c2ccc(Br)cc2)nc(O)c1O,1000,–
1500,O=C(O)c1nc(-c2ccc3ccccc3c2)[nH]c(=O)c1O,1300,–
1200,O=C(O)c1nc(-c2ccc(N3CCNCC3)cc2)[nH]c(=O)c1O,2100,–
1100,O=C(O)c1[nH]c(-c2ccc(-c3ccccc3)cc2)cc(=O)c1O,430,–
660,O=C(O)c1cn(-c2ccc(-c3ccccc3)cc2)cc(O)c1=O,790,–
470,O=C(O)c1cn(-c2ccc(N3CCNCC3)cc2)cc(O)c1=O,2000,–
470,N#Cc1cc(N2CCNCC2)ccc1-n1cc(O)c(=O)c(C(=O)O)c1,1200,–
320,O=C(O)c1cn(-c2ccc(-c3ccc(C(=O)N4CCNCC4)cc3)cc2)cc(O)c1=O,670,logD [3]: < 0; Kinetic_solubility [4]: > 200 µM; CLH [5]: < 3 µL/min/mg; hepatocyte CLint [6]: 11 µL/min/1e6 cells; Ratio [7]: 1.5; IC50 [8]: > 40000 nM; IC50 [9]: > 100000 nM; IC50 (PDE): > 100000 nM; IC50 (Insulin receptor): > 100000 nM; IC50 [10]: > 100000 nM; IC50 [11]: > 100000 nM; IC50 [12]: > 100000 nM
270,N#Cc1cc(-c2ccc(C(=O)N3CCNCC3)cc2)ccc1-n1cc(O)c(=O)c(C(=O)O)c1,1100,logD [3]: < 0; Kinetic_solubility [4]: > 200 µM; CLH [5]: 7 µL/min/mg; hepatocyte CLint [6]: 10 µL/min/1e6 cells; Ratio [7]: 1.1; IC50 [8]: > 40000 nM; IC50 [9]: > 100000 nM; IC50 (PDE): > 100000 nM; IC50 (Insulin receptor): > 100000 nM; IC50 [10]: > 100000 nM; IC50 [11]: > 100000 nM; IC50 [12]: > 100000 nM
